ChEMBL document CHEMBL1124154, “Polycyclic aryl- and heteroarylpiperazinyl imides as 5-HT1A receptor ligands and potential anxiolytic agents: synthesis and structure-activity relationship studies” (J Med Chem, 1988)

Columns and labels:
Rattus norvegicus [1] = species: Rattus norvegicus; experiment: Concentration required to produce 50% block in avoidance responding in conditioned avoidance response test in rat; assay type: functional
In short: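 Trained rats in shelf-jump and/or discrete-trial conditioned avoidance paradigms. Drug given ip or po to at least five rats per dose, with a control session before each drug run. Trials without avoidance (avoidance block) were counted per dose as a percentage of total trials, with control set at 100%. AB50 was taken from a least-squares dose-effect regression line.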

[2] = target: D(2) dopamine receptor (Rattus norvegicus) (UniProt P61169); experiment: In vitro inhibition of [3H]spiperone binding to Dopamine receptor D2 from rat brain limbic tissue at 10 uM; assay type: tissue-based; details: Limbic system
D(2) dopamine receptor (Rattus norvegicus), sequence (P61169 whole entry): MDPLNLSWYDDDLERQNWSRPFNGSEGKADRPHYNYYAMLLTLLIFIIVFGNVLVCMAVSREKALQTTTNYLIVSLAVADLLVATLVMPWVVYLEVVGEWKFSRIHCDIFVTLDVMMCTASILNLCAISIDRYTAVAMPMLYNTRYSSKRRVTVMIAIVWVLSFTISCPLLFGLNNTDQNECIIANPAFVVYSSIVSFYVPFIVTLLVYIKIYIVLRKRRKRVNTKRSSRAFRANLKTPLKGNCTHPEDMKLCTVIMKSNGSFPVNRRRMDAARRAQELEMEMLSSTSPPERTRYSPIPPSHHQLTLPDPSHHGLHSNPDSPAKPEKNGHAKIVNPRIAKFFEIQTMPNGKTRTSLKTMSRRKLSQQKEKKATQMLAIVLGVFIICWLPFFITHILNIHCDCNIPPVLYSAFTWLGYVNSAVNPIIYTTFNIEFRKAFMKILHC

Rattus norvegicus [3] = experiment: Concentration required to produce 50% block in avoidance responding in conditioned avoidance response test in rat following peroral administration; assay type: functional
In short: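 Previously trained rats were given compound po at pretreatment time to at least five rats per dose in a conditioned avoidance paradigm (shelf-jump or discrete trial). A control session preceded each drug run. Trials without avoidance were counted as a % of total trials, with control set at 100%. AB50 came from a least-squares dose-effect regression line.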

[4] = target: T1, 5-hydroxytryptamine receptor 1A (Rattus norvegicus, UniProt P19327); experiment: In vitro inhibition of [3H]-8-hydroxy-2-(di-n-propylamino)tetralin binding to 5-hydroxytryptamine 1A receptor from rat hippocampal tissue.
T1 sequence (P19327 whole entry): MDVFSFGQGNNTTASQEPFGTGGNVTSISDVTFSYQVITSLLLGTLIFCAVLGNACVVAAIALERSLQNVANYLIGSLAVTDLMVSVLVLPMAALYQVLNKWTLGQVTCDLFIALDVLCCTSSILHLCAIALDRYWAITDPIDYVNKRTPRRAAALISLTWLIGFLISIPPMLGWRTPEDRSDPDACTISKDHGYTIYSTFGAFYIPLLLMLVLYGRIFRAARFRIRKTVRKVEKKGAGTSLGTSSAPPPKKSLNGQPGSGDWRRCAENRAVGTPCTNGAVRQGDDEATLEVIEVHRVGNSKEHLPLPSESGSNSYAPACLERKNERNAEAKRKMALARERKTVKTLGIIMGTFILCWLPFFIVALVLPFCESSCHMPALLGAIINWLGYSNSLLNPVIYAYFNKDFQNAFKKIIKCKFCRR

[5] = Ratio of ED50 stereotyped behavior in mice; assay type: functional
Mus musculus [6] = experiment: Inhibition of apomorphine induced stereotyped behavior in mice after intraperitoneal administration; assay type: functional; details: ip
In short: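 Male CF-1 mice (20-25 g, acclimated ≥3 days) received ip compound in 0.25% Tween 80 at 1, 10, 30 and 60 mg/kg (six/dose), alongside vehicle controls. After 30 min they were challenged with apomorphine 1 mg/kg sc. Stereotypy was scored every 5 min and totaled over the 30-min session.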

Mus musculus [7] = experiment: Inhibition of apomorphine induced stereotyped behavior (i.p.); assay type: functional; details: ip
D(2) dopamine receptor = D(2) dopamine receptor (Rattus norvegicus, UniProt P61169); experiment: In vitro inhibition of [3H]spiperone binding to Dopamine receptor D2 from rat brain limbic tissue; assay type: tissue-based, Limbic system
D(2) dopamine receptor, sequence (P61169 whole entry): as the sequence (P61169 whole entry) above
In short: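 Limbic tissue (nucleus accumbens, septum, olfactory tubercle) from Sprague-Dawley rats, washed membranes at 0.2-0.3 mg protein. Incubated with 0.3 nM [3H]spiroperidol and a range of drug concentrations, 10 min at 37 °C, in Tris buffer pH 7.1 with NaCl, KCl, CaCl2, ascorbate and pargyline. Filtered through GF/B and counted by scintillation. Nonspecific binding defined with 1 μM (+)-butaclamol.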

[8] = target: D(2) dopamine receptor (Rattus norvegicus) (UniProt P61169); experiment: In vitro inhibition of [3H]spiperone binding to dopamine receptor D2 from rat brain limbic tissue at 1 uM; assay type: tissue-based; details: Limbic system
[9] = target: T2, 5-hydroxytryptamine receptor 1A (Rattus norvegicus) (UniProt P19327); experiment: In vitro inhibition of [3H]-8-hydroxy-2-(di-n-propylamino)tetralin binding to 5-hydroxytryptamine 1A receptor from rat hippocampal tissue; details: Hippocampus; concentration not given here
T2 sequence (whole entry): T1 sequence (P19327 whole entry)

[10] = target: T2, 5-hydroxytryptamine receptor 1A (Rattus norvegicus); experiment: In vitro inhibition of [3H]-8-hydroxy-2-(di-n-propylamino)tetralin binding to 5-hydroxytryptamine 1A receptor from rat hippocampal tissue at 1 uM; details: Hippocampus
Mus musculus [11] = experiment: Inhibition of apomorphine induced climbing behavior in mice after intraperitoneal administration; assay type: functional; details: ip
In short: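 Male CF-1 mice (20-25 g), acclimated at least 3 days, received compound in 0.25% Tween 80 ip at 1, 10, 30 and 60 mg/kg (six/dose) or vehicle. 30 min later they were challenged with apomorphine 1 mg/kg sc. Climbing was scored every 5 min and totaled over 30 min.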

| inhibition [8] | Compound | AB50 (Rattus norvegicus [1]) | Ratio [5] | ED50 (Mus musculus [6]) | further results |
| --- | --- | --- | --- | --- | --- |
| – | CC(C)=C1C2C=CC1C1C(=O)N(CCCCN3CCN(c4ncccn4)CC3)C(=O)C21.Cl (configuration not stated) | >40 mg/kg | – | – | inhibition [2]: 50% |
| – | O=C1c2ccccc2S(=O)(=O)N1CCCCN1CCN(c2ncccn2)CC1 [IPSAPIRONE] | 19 mg/kg | – | – | AB50 (Rattus norvegicus [3]): 42 mg/kg; Ki [4]: 10 nM |
| – | COc1ccccc1N1CCN(CCCCN2C(=O)C3C4C=CC(C5CC45)C3C2=O)CC1.Cl (configuration not stated) | 40 mg/kg | 1 | 10 mg/kg | ED50 (Mus musculus [7]): 10 mg/kg; Ki [4]: 1.3 nM; Ki (D(2) dopamine receptor): 16 nM |
| 65% | Cl.O=C1C2C3C=CC(C4CCC34)C2C(=O)N1CCCCN1CCN(c2ccc(C(F)(F)F)cn2)CC1 (configuration not stated) | >40 mg/kg | – | – | inhibition [9]: 72% |
| 33% | Cl.O=C1C2C3C=CC(C4CC34)C2C(=O)N1CCCCN1CCN(c2cnccn2)CC1 (configuration not stated) | 49 mg/kg | 2.35 | 33 mg/kg | inhibition [10]: 68%; ED50 (Mus musculus [11]): 14 mg/kg |
| – | O=C1CC2(CCCC2)CC(=O)N1CCCCN1CCN(c2ncccn2)CC1 [BUSPIRONE] | 5 mg/kg | – | – | AB50 (Rattus norvegicus [3]): 32 mg/kg |
| 48% | Cl.O=C1C2C3C=CC(C4CCC34)C2C(=O)N1CCCCN1CCN(c2cnccn2)CC1 (configuration not stated) | 60 mg/kg | 2.1 | 32 mg/kg | ED50 (Mus musculus [11]): 15 mg/kg |
